Bioassay records: PubChem BioAssay, The Scripps Research Institute Molecular Screening Center
Compounds with a hit are over-represented: about 4.6% of the library has one in this group of screens.
CHO parental Ca: counter-screen: ATP calcium response change in parental CHO cells. parental CHO-K1, ATP-induced calcium, Fluo-8 fluorescence. inhibition, % at 5.6 µM. 330,000 tested, 0.63% active. AID 463079;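 active means inhibition above that plate's mean sample inhibition plus 3 SD, cut at about 26% in these data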;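 further: 0% = ATP-challenged DMSO wells and 100% = DMSO wells without ATP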
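Assay system – parental CHO cells · Reagent – ATP stimulus · Detection – intracellular calcium via Fluo-8 no-wash fluorescent dye · Evaluation – percent inhibition of ATP-evoked calcium rise, normalized to controls · Controls – ATP wells versus no-ATP DMSO wells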
OX1R antag-1: OX1R (human) antagonism | O43613 | OX1R-expressing cells, FRET antagonist read-out | inhibition, % at 6.6 µM | 330,000 tested, 1.8% active | AID 485270; in the data active means inhibition mostly above about 38%, no sharp cut-off; inactive means mostly below about 40%;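 further: 0% = agonist challenge alone and 100% = reference antagonist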
GPR7 antagonist: blocks human GPR7 receptor signaling; GPR7-expressing cells, fluorescence antagonist assay; 290,000 tested, 1.1% active; inhibition, % at 4.4 µM; in the data active means inhibition above about 16%, passing the limit was not always enough;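 further: cells stimulated with the agonist NPW; 0% = agonist with vehicle and 100% = vehicle without agonist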
TAAR1 agonist: agonists of human TAAR1 | activation, % at 3 µM | 360,000 tested, 0.99% active | AID 624467 | Q96RJ0 | CHO RD-HGA16 TAAR1, Fluo-8 calcium fluorescence; vehicle wells 0%, saturating PEA agonist 100%;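 active means activation above the mean activation of all test compounds in the run plus 3 SD, cut at about 38% in these data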
Target sequence (Q96RJ0 whole entry, looked up): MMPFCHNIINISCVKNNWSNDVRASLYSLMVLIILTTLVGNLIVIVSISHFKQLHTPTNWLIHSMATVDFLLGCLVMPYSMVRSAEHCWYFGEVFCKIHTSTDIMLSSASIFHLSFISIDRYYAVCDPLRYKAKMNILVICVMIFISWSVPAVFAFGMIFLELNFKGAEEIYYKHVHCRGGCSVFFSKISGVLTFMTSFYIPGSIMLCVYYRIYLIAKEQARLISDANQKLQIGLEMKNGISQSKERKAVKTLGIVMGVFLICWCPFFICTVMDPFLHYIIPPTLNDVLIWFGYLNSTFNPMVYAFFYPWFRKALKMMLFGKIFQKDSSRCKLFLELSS
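System: CHO-derived RD-HGA16 cells with stable Gα16 and human TAAR1 / Times: 17-24 h plating, Fluo-8 75 min 37 °C, 30 min RT / Technique: calcium-sensitive Fluo-8 signal, excitation 470-495, emission 515-575 nm / Measure: % activation relative to PEA EC100 response / Benchmarks: DMSO and PEA EC100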
OX1R antag-2: blocks the human orexin 1 receptor; O43613; CHO/OX1R cells, Fluo-8 calcium fluorescence, orexin A; inhibition, % at 5 µM; 330,000 tested, 0.43% active; AID 434989;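 active means inhibition above its plate's threshold, mean inhibition of all tested compounds on the plate plus 3 SD, cut at about 37% in these data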;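 further: 0% = orexin A challenge wells and 100% = SB-334867-A antagonist wells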
TAAR1 antagonist: human TAAR1 antagonism | Q96RJ0 | CHO RD-HGA16 TAAR1, Fluo-8 calcium fluorescence, antagonist | inhibition, % at 3 µM | 360,000 tested, 1.5% active;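 active means inhibition above a per-plate cutoff, the mean inhibition of test compounds on that plate plus 3 SD, cut at about 49% in these data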;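 further: 0% = DMSO plus EC80 beta-PEA response and 100% = DMSO alone without agonist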
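Test system – hTAAR1-expressing CHO RD-HGA16 cells, Gα16-coupled · Also added – β-PEA at EC80 concentration, post-compound challenge · Compound – 3 µM, single point · Incubation – dye loading 75 min at 37 °C, then 30 min room temperature · Measured by – Fluo-8 intracellular calcium dye fluorescence, real-time kinetic reads · Benchmarks – vehicle and agonist controls · Replicates – singlicate, one well per test compound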
OX1R Ca confirm: confirmation of human orexin 1 receptor antagonists; shares compounds with OX1R antag-2; CHO/OX1R cells, orexin A calcium Fluo-8 fluorescence; inhibition, % at 5 µM; 1,100 tested, 38% active; AID 492963; in the data active means inhibition above about 29%;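 further: 0% = agonist challenge alone and 100% = reference antagonist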
CHO Ca triplic: counter-screen: parental CHO calcium response change, triplicate | shares compounds with OX1R antag-2 | parental CHO-K1, ATP-induced calcium, Fluo-8 fluorescence | inhibition, % at 5.6 µM | 1,100 tested, 9.3% active;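 active means inhibition above a per-plate limit, the mean inhibition of that plate's test compounds plus 3 SD, cut at about 25% in these data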;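 further: 0% = ATP challenge with DMSO and 100% = DMSO without ATP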
OX1R HTRF conf: confirmation of human orexin 1 receptor antagonists, HTRF format. 1,800 tested, 49% active. shares compounds with OX1R antag-1. AID 492964. inhibition, % at 6.6 µM. OX1R-expressing cells, HTRF antagonist assay; in the data active means inhibition above about 55%;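 further: CHO cells expressing OX1R stimulated with orexin A at about EC80; 0% = agonist challenge alone and 100% = reference antagonist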
CHO-K1 HTRF cnt: counter-screen: parental CHO-K1 HTRF response | shares compounds with OX1R antag-1 | parental CHO-K1 cells, HTRF counterscreen | inhibition, % at 6.6 µM | 1,800 tested, 48% active; in the data active means inhibition above about 17%;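 further: 0% = agonist challenge with vehicle and 100% = vehicle alone without agonist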
* marks the source's active call; other numbers are inactive results; nt = not tested or not shown.

SMILES	CHO parental Ca	OX1R antag-1	GPR7 antagonist	TAAR1 agonist	OX1R antag-2	TAAR1 antagonist	OX1R Ca confirm	CHO Ca triplic	others
Cc1ccc2nsnc2c1S(=O)(=O)NCCc1c(C)[nH]c2ccc(F)cc12	-6	78*	1	2	70*	11	38*	-4	OX1R HTRF conf=62*;CHO-K1 HTRF cnt=5
C[C@H](CO)N1C[C@H](C)[C@H](CN(C)Cc2cccc(F)c2)Oc2ncc(C3=CCCC3)cc2C1=O	nt	nt	nt	0	nt	-14	nt	nt
O=C(Nc1cccc(S(=O)(=O)NCc2ccco2)c1)c1cc(-c2ccccc2)nc2ccccc12	-5	78*	-6	17	46*	59*	41*	-6	OX1R HTRF conf=74*;CHO-K1 HTRF cnt=7
CC(=O)Cc1nsc(NC(=O)c2ccc(-c3ccccc3Cl)o2)n1	-26	80*	-2	6	61*	6	3	8	OX1R HTRF conf=40;CHO-K1 HTRF cnt=7
COc1ccc(CCNC(=O)COc2ccc(-c3ccc(C)cc3)cc2)cc1OC	-14	66*	-11	-1	70*	25	24	-2	OX1R HTRF conf=76*;CHO-K1 HTRF cnt=9
Cc1cc(NC(=O)CCC(=O)N(Cc2ccco2)C(C(=O)NC2CCCC2)c2ccccc2C)no1 (configuration not stated)	-19	44	-13	14	-7	8	nt	nt
O=c1oc(CCCO)cc2ccc(C#Cc3ccsc3)cc12	10	42*	nt	13	55*	12	20	10	OX1R HTRF conf=34;CHO-K1 HTRF cnt=1
COc1cccc(C(C(=O)NC2CCCC2)N2CCN(c3cc(C)nc4ccccc34)CC2)c1OC (configuration not stated)	nt	nt	nt	-1	nt	-19	nt	nt
O=c1c2ccccc2oc2cc(-c3ccc4cc[nH]c4c3)ccc12	-27	80*	nt	6	75*	2	22	-8	OX1R HTRF conf=78*;CHO-K1 HTRF cnt=2
Cc1c(C)c(C)c(C(=O)c2ccc(NC(=O)c3ccccc3C(=O)O)cc2)c(C)c1C	-11	-5	-8	-2	-25	-34	nt	nt
CCOC(=O)C1=C(COC(=O)c2cc(Br)c(Br)s2)NC(=O)NC1C (configuration not stated)	-23	49*	nt	7	32	36	19	-8	OX1R HTRF conf=31;CHO-K1 HTRF cnt=7
Cc1[nH]c(=O)[nH]c(=O)c1S(=O)(=O)N1CCCC(C(=O)NCCc2ccc(Cl)cc2)C1 (configuration not stated)	0	25	-8	nt	33	nt	1	-7
N#CC1(NC(=O)Cn2ncc(Cl)c(Cl)c2=O)CCCCC1	-10	12	nt	0	-16	-7	nt	nt
COCCn1c(=O)[nH]c2cc(C(=O)N3CCN(c4cccc(Cl)c4)CC3)ccc2c1=O	13	7	-4	6	25	0	-2	-1
COC(=O)C1=C(C)N(Cc2ccc(C(F)(F)F)cc2)C(=NCC2CC2)NC1c1ccccc1C(F)(F)F (configuration not stated)	nt	nt	nt	9	nt	9	nt	nt
CCCCc1c(-c2cccc(F)c2)ncn1CCc1ccccc1OC	nt	nt	nt	19	nt	34	nt	nt
CCN(CC)c1ccc(/C=N/NC(=O)c2nnn(-c3nonc3N)c2C(C)C)c(O)c1	-2	96*	-19	1	59*	16	16	-10	OX1R HTRF conf=69*;CHO-K1 HTRF cnt=5
CC(=O)c1ccc(OC2(C)CCN(Cc3ccc4ccccc4c3)C2)cc1 (configuration not stated)	nt	nt	nt	-1	nt	6	nt	nt
O=C(Nc1ccc([N+](=O)[O-])cc1)Nc1ccc2c(c1)OCCO2	18	42	16	21	28	13	23	19
O=S(=O)(NCc1nnc2ccccn12)c1ccc(Cl)cc1	-14	2	nt	13	-10	-12	nt	nt
COC(=O)[C@@]12C[C@@H](CC(=O)NCc3ccc(OC)c(OC)c3)C(=O)N(Cc3ccco3)C1=CCC(C)(C)C2	nt	nt	nt	-1	nt	-39	nt	nt
